Published values from different studies.
MET: Hepatocyte growth factor receptor (MET, Homo sapiens, UniProt P08581)
MET M1250T: Hepatocyte growth factor receptor (MET, Homo sapiens, UniProt P08581, M1250T)
MET Y1235D: Hepatocyte growth factor receptor (MET, Homo sapiens, UniProt P08581, Y1235D)

| SMILES | target | assay | conditions | remaining binding |
| --- | --- | --- | --- | --- |
| CC1=C(C#N)[C@@H](c2ccc3[nH]nc(C)c3c2)C(C#N)=C(c2ccc(Cl)cc2)N1 | MET | cell-free assay, competition with immobilised ligand | 1 µM | 17.2% |
| CCN1CCN(Cc2ccc(C(=O)Nc3ccc(C)c(Oc4ccc5c(c4)CC(=O)N5)c3)cc2C(F)(F)F)CC1 | MET M1250T | binding, competition with immobilised ligand | 1 µM | 100% |
| CN(C)c1ncc(F)c(-c2cnn3ncccc23)n1 | MET | binding | 1 µM | 97% |
| COc1ncc2cc3ccccc3nc2c1C#N | MET | cell-free assay, competition with immobilised ligand | 5 µM | 91% |
| O=C(Nc1c[nH]nc1C(=O)NC1CCNCC1)c1cc(F)cc(F)c1 | MET Y1235D | binding, competition with immobilised ligand | 1 µM | 100% |
| O=C(c1ccc(Nc2ncc(Cl)c(-c3ccc(Cl)s3)n2)cc1)N1CCC(N2CCCC2)CC1 | MET Y1235D | binding, competition with immobilised ligand | 1 µM | 51% |
| CN(C)c1nccc(-c2cnn3ncccc23)n1 | MET M1250T | binding | 1 µM | 100% |
| CN(C)C(=O)Cn1cc(-c2nc(C3(c4ccc(-c5cnc(N)nc5)cc4)CC3)no2)cn1 | MET Y1235D | cell-free assay, competition with immobilised ligand | 1 µM | 98% |
| O=C(NCCCN1CCOCC1)c1ccc(Nc2ncc(Cl)c(-c3ccc(Cl)s3)n2)cc1 | MET Y1235D | binding, competition with immobilised ligand | 1 µM | 99% |
| O=C(NCC1CCOCC1)c1n[nH]cc1NC(=O)c1c(F)cccc1F | MET | binding, competition with immobilised ligand | 1 µM | 100% |
| CCS(=O)(=O)c1cc2cc(C[C@](O)(CC(C)(C)c3ccc(F)cc3C(N)=O)C(F)(F)F)[nH]c2cn1 | MET | cell-free assay, competition with immobilised ligand | 1 µM | 98% |
| C[C@@H]1CN(c2ccc3ncc(-c4ccc5[nH]nc(C6CC6)c5c4)n3n2)C[C@H](C)O1 | MET | binding, competition with immobilised ligand | 0.5 µM | 80% |
| CCCCN(CCCC)C(=O)CN1C[C@H](c2cc(OC)c3c(c2)OCO3)[C@@H](C(=O)O)[C@@H]1CC(C)(C)CCC | MET Y1235D | cell-free assay, competition with immobilised ligand | 1 µM | 100% |
| COC(=O)Nc1nc2ccc(C(=O)c3ccccc3)cc2[nH]1 | MET | cell-free assay, competition with immobilised ligand | 10 µM | 32% |
| CN1CCN(c2ccc(Nc3nccc(-c4ccccc4)n3)cc2C(F)(F)F)CC1 | MET M1250T | binding | 10 µM | 24% |
| F[C@@H]1CCN(c2nccc(-c3cnn4ncccc34)n2)C1 | MET Y1235D | binding | 1 µM | 100% |
| COc1cnc(Nc2cccc(S(N)(=O)=O)c2)nc1N1CCN(c2ccccc2)CC1 | MET | binding, competition with immobilised ligand | 1 µM | 100% |

| SMILES | target | assay | conditions | remaining binding |
| --- | --- | --- | --- | --- |
| CN(C)C(=O)Cn1cc(-c2nc([C@@](C)(c3ccc(-c4cnc(N)nc4)cc3)C3CC3)no2)cn1 | MET Y1235D | cell-free assay, competition with immobilised ligand | 1 µM | 96% |
| N[C@@H]1CCN(c2nccc(-c3cnn4ncccc34)n2)C1 | MET | binding | 1 µM | 60% |
| O=C(NCCCN1CCOCC1)c1ccc(Nc2nccc(-c3cc4ccccc4s3)n2)cc1 | MET M1250T | binding, competition with immobilised ligand | 1 µM | 69% |
| Cc1cnn2ncc(-c3ccnc(N(C)C)n3)c2c1 | MET | binding | 1 µM | 100% |
| c1cncc(-c2cccc(Nc3nccc(NC4CCCCC4)n3)c2)c1 | MET | binding, competition with immobilised ligand | 10 µM | 43% |
| O=C(NCCCC1CCCCC1)c1ccc(CNC(=O)c2cnn(-c3ccccc3)c2C(F)(F)F)cc1 | MET Y1235D | cell-free assay, competition with immobilised ligand | 0.1 µM | 100% |
| c1cnn2ncc(-c3ccnc(N4CCC45COC5)n3)c2c1 | MET | binding | 1 µM | 83% |
| Nc1ncc2c(n1)-c1c([nH]c3ccc(C#CC4CC4)cc13)CCCC2 | MET | binding, competition with immobilised ligand | 1 µM | 100% |
| Cn1cc(Cl)c2c(Oc3c(F)cc(Nc4cc(Cl)nc(N)n4)cc3F)ccnc21 | MET Y1235D | cell-free assay, competition with immobilised ligand | 0.1 µM | 91% |
| C[C@@H]1CCN(c2nccc(-c3cnn4ncccc34)n2)C1 | MET M1250T | binding | 1 µM | 98% |
| O=C(c1ccc(Nc2ncc(Cl)c(-c3cc4ccccc4s3)n2)cc1)N1CCC(N2CCCC2)CC1 | MET Y1235D | binding, competition with immobilised ligand | 1 µM | 44% |
| CN(C)c1nccc(-c2cnc3ncccn23)n1 | MET M1250T | binding | 1 µM | 91% |
| CNC(=O)Nc1ccc2c(c1)CC[C@@]21OC(=O)N(CC(=O)N(Cc2ccc(F)cc2)[C@@H](C)C(F)(F)F)C1=O | MET Y1235D | cell-free assay, competition with immobilised ligand | 1 µM | 81% |
| CNC(=O)[C@@H]1CC[C@@H](n2c(-c3ccc4cnccc4c3)nc3ccc(C(=O)NCc4cccc(C(N)=O)c4)cc32)C1 | MET | binding, competition with immobilised ligand | 1 µM | 98% |
| Cc1cnc(Nc2ccc(C(=O)N3CCC(N4CCCC4)CC3)cc2)nc1-c1cc2ccccc2s1 | MET M1250T | binding, competition with immobilised ligand | 1 µM | 31% |
| COc1cnc(Nc2cccc(S(N)(=O)=O)c2)nc1N1CCN(c2ccccc2)C(=O)C1 | MET Y1235D | binding, competition with immobilised ligand | 1 µM | 100% |
| O=C(c1ccc(Nc2nccc(-c3cc4ccccc4s3)n2)cc1)N1CCC(N2CCCC2)CC1 | MET M1250T | binding, competition with immobilised ligand | 1 µM | 68% |
